In PMC3647260 (Journal of the American Heart Association: Cardiovascular …, 2013):
Converted amounts (≈) assume the structure as drawn. Bridge positions count the residues as written; N and C are the ends. Peptide text beside a SMILES is read from it.

What was measured:
[1] = tested on: ldlr^−/− mice; assay type: in vivo, mouse (B6.129S7-Ldlrtm1Her/J, female); conditions: 4 weeks, Western diet, osmotic pump, vs saline
How it was run: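 Female ldlr−/− mice on a Western diet received peptide by subcutaneous osmotic pump (10 mg in 100 μL water) or saline. After an overnight fast, plasma cholesterol, triglycerides and glucose were measured at 1, 4 and 8 weeks, using a separate group of animals at each time.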

[2] = tested on: ldlr^−/− mice; assay: Atherosclerotic lesions in the aortic root; assay type: in vivo, mouse (B6.129S7-Ldlrtm1Her/J, female); conditions: 0.4 mg/mouse i.p. 3 times daily, 4 weeks; n=5/group
How it was run: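 Female ldlr−/− mice aged 6 weeks were fed a Western diet (21% milk fat, 0.15% cholesterol) and given peptide i.p. (0.4 or 0.7 mg in 200 μL saline every 8 or 12 h), with saline controls. Mice were saline-perfused and hearts OCT-frozen. Every other 10-μm aortic sinus section was taken (15 sections, 300 μm), baked overnight at 55°C and stained with Oil-red-O/hematoxylin. Lesion area, excluding the internal elastic lamina, was averaged per mouse.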

[3] = tested on: NFκB RelA (p65); assay: Immunoblot of phosphorylated NFκB RelA in liver extracts of treated mice; assay type: in vivo, mouse (ldlr^−/−); conditions: 8 weeks, Western diet, osmotic pump, vs saline; relative ratio to total RelA
[4] = tested on: GAPDH; assay: Pull-down assay, nonspecific control protein, Jurkat extract; assay type: binding, human (Jurkat T cells); conditions: biotinylated peptide, Jurkat whole-cell extract; immunoblot
[5] = tested on: GAPDH; assay: Pull-down assay, control protein, HepG2 extract; assay type: binding, human (HepG2 cells); conditions: biotinylated peptide, HepG2 whole-cell extract; immunoblot
How it was run: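 HepG2 cells were serum-starved overnight in DMEM/1% FBS and lysed in binding buffer (10 mmol/L HEPES pH 7.9, 150 mmol/L NaCl, 0.1% NP-40, protease inhibitors). Biotinylated peptide (10 nmol) was incubated with 1.5 mg extract overnight at 4°C. After clearing at 16 000g, it was captured on Neutravidin beads for 4 h. Beads were washed, boiled in SDS buffer and immunoblotted for importins and GAPDH.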

[6] = tested on: SREBP1; assay: SREBP1 nuclear translocation in sterol-depleted HepG2 cells; assay type: cell-based, human (HepG2 cells)
How it was run: (§1)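 HepG2 cells were sterol-depleted with hydroxypropyl-β-cyclodextrin for 15 min and rinsed. They were then incubated 2 h in DMEM/5% delipidized FBS with 10 μmol/L MG132 and 0, 10 or 30 μmol/L test compound. Nuclear and cytosolic extracts were immunoblotted for SREBPs, normalized to Lamin A/C or B (nuclear) or GAPDH/β-actin (cytosolic). Percent inhibition of nuclear translocation comes from ≥3 independent experiments.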

[7] = tested on: SREBP2; assay: SREBP2 nuclear translocation in sterol-depleted HepG2 cells; assay type: cell-based, human (HepG2 cells); conditions: 2 hours after HPCD
How it was run: as §1

[8] = tested on: SREBP1; assay: SREBP1 protein in liver extracts of treated mice; assay type: in vivo, mouse (ldlr^−/−); conditions: Western diet, osmotic pump, vs saline; P<0.05; 8 weeks in Figure 6
[9] = tested on: SREBP2; assay: SREBP2 protein in liver extracts of treated mice; assay type: in vivo, mouse (ldlr^−/−); conditions: Western diet, osmotic pump, vs saline; P<0.05; 8 weeks in Figure 6
[10] = tested on: SREBP1 and SREBP2 and their target gene transcripts; assay: Quantitative PCR of SREBP and target gene transcripts in liver; assay type: in vivo, mouse (ldlr^−/−); conditions: osmotic pump, vs saline, n=5; for hmgcr (HMG-CoA reductase) mRNA in liver: P<0.005
How it was run: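 Total liver RNA from Western diet-fed ldlr−/− mice, given peptide or saline by osmotic pump for 4 or 8 weeks, was reverse-transcribed. Transcripts were quantified by real-time PCR with TaqMan probes, using 18S […] as the invariant control.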

[11] = tested on: NPC1L1; assay: NPC1L1 protein in whole-cell liver extracts; assay type: in vivo, mouse (ldlr^−/−); conditions: 8 weeks, osmotic pump, vs saline; ratio to β actin; 4 mice/group; P<0.05
[12] = tested on: HDAC3; assay: HDAC3 in liver nuclear extracts; assay type: in vivo, mouse (ldlr^−/−); conditions: 8 weeks, osmotic pump, vs saline; 5 mice/group
How it was run: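 Liver nuclear extracts came from Western diet-fed ldlr−/− mice after 8 weeks of subcutaneous osmotic pump dosing (10 mg in 100 μL water) or saline; phosphatase inhibitors were added. HDAC3 was immunoblotted and expressed as a ratio to β-actin. Groups were compared by Mann–Whitney test.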

[13] = tested on: ChREBP; assay: Glucose-induced nuclear translocation of ChREBP in HepG2 cells; assay type: cell-based, human (HepG2 cells); conditions: 30 μmol/L, 24 hours; 25 mmol/L glucose + 100 nmol/L insulin after starvation; 3 experiments; P<0.05
How it was run: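 HepG2 cells (kept in DMEM/10% FBS) were starved 24 h in DMEM with 5.5 mmol/L glucose. They were refed 25 mmol/L glucose plus 100 nmol/L insulin, with or without 30 μmol/L test compound, for 24 h. Nuclear and cytosolic extracts were prepared with phosphatase inhibitors and immunoblotted for ChREBP, with lamin loading controls for nuclear fractions.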

[14] = Blood cell counts, blood chemistries and overt signs of toxicity; assay type: in vivo, mouse (ldlr^−/−)
How it was run: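 Western diet-fed ldlr−/− mice, treated or saline controls. Complete blood counts were run by a clinical hematology laboratory, and lymphocyte subsets were measured by flow cytometry.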

[15] = Solubility; assay type: physicochemical; conditions: method not given
[16] = liver, spleen, pancreas, and lungs, ref not given; cited from earlier work
[17] = tested on: microbial and autoimmune inflammation; conditions: ref [29]; cited from earlier work
[18] = tested on: NOD mice; conditions: intense, short-term treatment, ref [20]; cited from earlier work
[19] = ldlr^−/− mice fed a Western diet

CSCC[C@@H]1NC(=O)[C@H](CC(C)C)NC(=O)[C@H](CCCCN)NC(=O)[C@H](CCC(N)=O)NC(=O)[C@H](CCCNC(=N)N)NC(=O)[C@H](CCCCN)NC(=O)[C@H](CCCNC(=N)N)NC(=O)[C@H](CCC(N)=O)NC(=O)[C@H](C(C)C)NC(=O)[C@@H](NC(=O)[C@@H]2CCCN2C(=O)[C@H](C)NC(=O)[C@H](CC(C)C)NC(=O)[C@H](CC(C)C)NC(=O)[C@H](C)NC(=O)[C@H](CC(C)C)NC(=O)[C@H](CC(C)C)NC(=O)[C@@H](NC(=O)[C@H](C)NC(=O)[C@@H]2CCCN2C(=O)[C@H](CC(C)C)NC(=O)[C@H](CC(C)C)NC(=O)[C@H](C)NC(=O)[C@@H](NC(=O)[C@H](C)NC(=O)[C@H](C)N)C(C)C)C(C)C)CSSC[C@@H](C(=O)O)NC(=O)[C@@H]2CCCN2C1=O [cSN50.1] (H-AAVALLPAVLLALLAPCVQRKRQKLMPC-OH; disulfide 17-28)
plasma ALT (alanine transaminase) [1]: significantly reduced
plasma AST (aspartate transaminase) [1]: significantly reduced
protection from atherosclerosis, lower dose [2]: not protected
phosphorylated NFκB RelA (p65) in cytosolic and nuclear fractions of liver cells [3]: significantly reduced
interaction with GAPDH [4]: not with the nonspecific cytoplasmic control protein GAPDH
interaction with GAPDH [5]: not with the control protein, GAPDH
precursor pSREBP1 in cytosolic fraction ([6]; 30 μmol/L, 2 hours after HPCD, 4 experiments): remained unchanged
nSREBP1 in cytosolic fraction ([6]; 30 μmol/L, 2 hours after HPCD, 4 experiments, P<0.05): significantly more
processing of SREBP precursors to nuclear (mature) forms, SREBP1 ([6]; 2 hours after HPCD, cytosolic fraction): unaffected
further reduction of nuclear nSREBP1 at 30 μmol/L ([6]; gradual sterol depletion, 24 hours, 30 vs 10 μmol/L): did not further reduce nSREBP1 in the nucleus by a significant amount
completeness of SREBP nuclear transport inhibition ([6]; rapid and gradual sterol depletion protocols, HepG2): did not completely reduce nuclear transport of SREBPs
concentration dependence of nSREBP1 nuclear reduction ([6]; rapid depletion with HPCD, 2 hours, 0, 10 or 30 μmol/L): concentration dependent
nSREBP2 in cytosolic fraction ([7]; 30 μmol/L, 3 experiments): not significantly increased
precursor pSREBP2 in cytosolic fraction ([7]; 30 μmol/L, 3 experiments): remained unchanged
processing of SREBP precursors to nuclear (mature) forms, SREBP2 ([7]; cytosolic fraction): unaffected
nuclear SREBP1 protein in liver [8]: reduced
precursor SREBP1 protein in liver [8]: reduced
nuclear SREBP2 protein in liver [9]: reduced
precursor SREBP2 protein in liver [9]: reduced
abcg5 transcripts in liver ([10]; 4 and 8 weeks): not reduced
abcg8 transcripts in liver ([10]; 4 and 8 weeks): not reduced
hmgcr (HMG-CoA reductase) mRNA in liver ([10]; 4 weeks): significantly decreased expression
srebf1 (SREBP1) transcripts in liver ([10]; 4 weeks, P<0.05): reduced
hmgcr (HMG-CoA reductase) mRNA in liver ([10]; 8 weeks): significantly decreased expression
acly (ATP citrate lyase) transcripts in liver ([10]; 8 weeks, P<0.05): significantly reduced
fasn1 (fatty acid synthase-1) transcripts in liver ([10]; 8 weeks, P<0.05): significantly reduced
srebf1 (SREBP1) transcripts in liver ([10]; 8 weeks, P<0.05): reduced
srebf2 (SREBP2) transcripts in liver ([10]; 8 weeks, P<0.05): reduced
NPC1L1 protein in liver [11]: significant NTM‐induced reduction
HDAC3 nuclear content in liver [12]: not significantly changed
attenuation of nuclear accumulation of ChREBP [13]: ≈ 50%
blood cell populations and blood chemistries ([14]; 8 weeks of treatment, other than changes shown, vs control animals): did not reveal any significant changes
blood chemistries [14, 19]: normal blood chemistries
red blood cells, white blood cells, major lymphocyte subsets, blood platelets [14, 19]: no changes
other side effects ([14]; subcutaneous osmotic pumps, 8 weeks): no other side effects were observed
solubility [15]: 100 mg/mL (≈ 33.5 mM)
delivery to blood cells and organs [16]: easily delivered
biomarkers (liver transaminases) in other models of liver inflammation [17]: significantly reduced
suppression of diabetes, duration [18]: 1 year
